Results taken from ChEMBL document CHEMBL5724801, “EUbOPEN Chemogenomics Library - Multiplex” (2024).
Where “and” joins values, the source holds several entries; their conditions need not be identical. Equal entries are not always repeated.

Test system: Fibroblast
Assay: Multiplex assay against human fibroblast
Assay type: toxicity, cell-based
Method in brief: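 Tubulin, mitochondrial-mass and membrane-permeability phenotypes are per cents of healthy-nucleus cells. Cells were gated by CellPathfinder machine learning into Hoechst high-intensity objects or normal cells, normal cells into healthy, pyknosed or fragmented nuclei, and pyknosed cells into mitotic or apoptotic. Before that, live cells stained at seeding with Hoechst33342, BioTracker Green Microtubule Cytoskeleton Dye, MitoTracker Red and Annexin V Alexa Fluor 680 were imaged on a CQ1 microscope at 37°C and 5% CO2 after compound addition.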

[1] = 12 h, 1 µM, compound concentration 1 uM
[2] = 12 h, 10 µM, compound concentration 10 uM
[3] = 24 h, 1 µM, compound concentration 1 uM
[4] = 24 h, 10 µM, compound concentration 10 uM
[5] = 48 h, 1 µM, compound concentration 1 uM
[6] = 48 h, 10 µM, compound concentration 10 uM

CCCCCC(O)/C=C/[C@H]1C(=O)CC(O)C1C/C=C\CCCC(=O)O (stereo partly drawn) was tested, and the “Population Apoptotic (%)” value [1] was 52% and 50%, the “Population Fragmented Nuclei (%)” value [1] was 24% and 40% and the “Population Healthy Nuclei (%)” value [1] was 65% and 41%. For the same compound, the “Population Hoechst High Intensity Objects (%)” value [1] was 1% and 2%, the “Population Membrane Permeable-Phenotype (%)” value [1] was 0% and 7% and the “Population Mitotic Cells (%)” value [1] was 47% and 50%. For the same compound, the “Population Normal (%)” value [1] was 98% and 97%, the “Population Pyknosed Nuclei (%)” value [1] was 10% and 18% and the “Population Tubulin-Different-Phenotype (%)” value [1] was 19% and 52%. For the same compound, the “Total Cell Count” value [1] was 172 and 169, the “Population Apoptotic (%)” value [2] was 42% and 34% and the “Population Fragmented Nuclei (%)” value [2] was 16% and 20%. The “Population Healthy Nuclei (%)” value [2] was 69% and 56%, the “Population Hoechst High Intensity Objects (%)” value [2] was 0% and 2% and the “Population Membrane Permeable-Phenotype (%)” value [2] was 0% and 3%. The “Population Mitochondria Different-Phenotype (%)” value [2] was 1% and 7%, the “Population Mitotic Cells (%)” value [2] was 57% and 65% and the “Population Normal (%)” value [2] was 99% and 97%. For the same compound, the “Population Pyknosed Nuclei (%)” value [2] was 13% and 23%, the “Population Tubulin-Different-Phenotype (%)” value [2] was 16% and 41% and the “Total Cell Count” value [2] was 139 and 101. The “Population Apoptotic (%)” value [3] was 35% and 50%, the “Population Fragmented Nuclei (%)” value [3] was 20% and 41% and the “Population Healthy Nuclei (%)” value [3] was 70% and 50%. The “Population Hoechst High Intensity Objects (%)” value [3] was 0% and 1%, the “Population Membrane Permeable-Phenotype (%)” value [3] was 0% and 4% and the “Population Mitochondria Different-Phenotype (%)” value [3] was 2% and 10%. For the same compound, the “Population Mitotic Cells (%)” value [3] was 64% and 50%, the “Population Normal (%)” value [3] was 99% and 98% and the “Population Pyknosed Nuclei (%)” value [3] was 8%. The “Population Tubulin-Different-Phenotype (%)” value [3] was 21% and 47%, the “Total Cell Count” value [3] was 169 and 184 and the “Population Apoptotic (%)” value [4] was 61% and 33%. For the same compound, the “Population Fragmented Nuclei (%)” value [4] was 17% and 18%, the “Population Healthy Nuclei (%)” value [4] was 72% and 59% and the “Population Hoechst High Intensity Objects (%)” value [4] was 2% and 4%. For the same compound, the “Population Membrane Permeable-Phenotype (%)” value [4] was 1% and 3%, the “Population Mitochondria Different-Phenotype (%)” value [4] was 3% and 1% and the “Population Mitotic Cells (%)” value [4] was 38% and 66%. The “Population Normal (%)” value [4] was 97% and 95%, the “Population Pyknosed Nuclei (%)” value [4] was 9% and 21% and the “Population Tubulin-Different-Phenotype (%)” value [4] was 21% and 29%. The “Total Cell Count” value [4] was 138 and 101, the “Population Apoptotic (%)” value [5] was 50% and 30% and the “Population Fragmented Nuclei (%)” value [5] was 27% and 47%. For the same compound, the “Population Healthy Nuclei (%)” value [5] was 66% and 46%, the “Population Hoechst High Intensity Objects (%)” value [5] was 3% and 2% and the “Population Membrane Permeable-Phenotype (%)” value [5] was 0% and 3%. For the same compound, the “Population Mitochondria Different-Phenotype (%)” value [5] was 2% and 7%, the “Population Mitotic Cells (%)” value [5] was 50% and 70% and the “Population Normal (%)” value [5] was 96% and 97%. For the same compound, the “Population Pyknosed Nuclei (%)” value [5] was 5%, the “Population Tubulin-Different-Phenotype (%)” value [5] was 19% and 42% and the “Total Cell Count” value [5] was 175 and 186. For the same compound, the “Population Apoptotic (%)” value [6] was 63% and 33%, the “Population Fragmented Nuclei (%)” value [6] was 17% and 30% and the “Population Healthy Nuclei (%)” value [6] was 74% and 61%. For the same compound, the “Population Hoechst High Intensity Objects (%)” value [6] was 4% and 0%, the “Population Membrane Permeable-Phenotype (%)” value [6] was 0% and 6% and the “Population Mitochondria Different-Phenotype (%)” value [6] was 0% and 3%. For the same compound, the “Population Mitotic Cells (%)” value [6] was 36% and 66%, the “Population Normal (%)” value [6] was 95% and 99% and the “Population Pyknosed Nuclei (%)” value [6] was 8%. The “Total Cell Count” value [6] was 141 and 104.
COC(=O)c1ccc2c(c1)NC(=O)/C2=C(\Nc1ccc(N(C)C(=O)CN2CCN(C)CC2)cc1)c1ccccc1 [NINTEDANIB] was tested, and the “Population Apoptotic (%)” value [1] was 16.28% and 33.33%, the “Population Fragmented Nuclei (%)” value [1] was 16.48% and 7.77% and the “Population Healthy Nuclei (%)” value [1] was 59.09% and 77.67%. For the same compound, the “Population Hoechst High Intensity Objects (%)” value [1] was 0%, the “Population Membrane Permeable-Phenotype (%)” value [1] was 6.73% and 3.75% and the “Population Mitochondria Different-Phenotype (%)” value [1] was 17.31% and 10%. For the same compound, the “Population Mitotic Cells (%)” value [1] was 83.72% and 66.67%, the “Population Normal (%)” value [1] was 100% and the “Population Pyknosed Nuclei (%)” value [1] was 24.43% and 14.56%. The “Population Tubulin-Different-Phenotype (%)” value [1] was 38.46% and 36.88%, the “Total Cell Count” value [1] was 176 and 206 and the “Population Apoptotic (%)” value [2] was 40.91% and 35.76%. The “Population Fragmented Nuclei (%)” value [2] was 5.54% and 1.86%, the “Population Healthy Nuclei (%)” value [2] was 51.47% and 66.87% and the “Population Hoechst High Intensity Objects (%)” value [2] was 0.65% and 0%. For the same compound, the “Population Membrane Permeable-Phenotype (%)” value [2] was 29.11% and 30.65%, the “Population Mitochondria Different-Phenotype (%)” value [2] was 33.54% and 14.24% and the “Population Mitotic Cells (%)” value [2] was 59.09% and 64.24%. The “Population Normal (%)” value [2] was 99.35% and 100%, the “Population Pyknosed Nuclei (%)” value [2] was 43% and 31.26% and the “Population Tubulin-Different-Phenotype (%)” value [2] was 51.27% and 85.14%. For the same compound, the “Total Cell Count” value [2] was 309 and 483, the “Population Apoptotic (%)” value [3] was 16.22% and 30% and the “Population Fragmented Nuclei (%)” value [3] was 15.92% and 9.59%. The “Population Healthy Nuclei (%)” value [3] was 65.67% and 76.71%, the “Population Hoechst High Intensity Objects (%)” value [3] was 0% and the “Population Membrane Permeable-Phenotype (%)” value [3] was 3.79% and 3.57%. The “Population Mitochondria Different-Phenotype (%)” value [3] was 8.33% and 10.71%, the “Population Mitotic Cells (%)” value [3] was 83.78% and 70% and the “Population Normal (%)” value [3] was 100%. The “Population Pyknosed Nuclei (%)” value [3] was 18.41% and 13.7%, the “Population Tubulin-Different-Phenotype (%)” value [3] was 31.82% and 40.48% and the “Total Cell Count” value [3] was 201 and 219. For the same compound, the “Population Apoptotic (%)” value [4] was 45.74% and 54.65%, the “Population Fragmented Nuclei (%)” value [4] was 5.3% and 6.9% and the “Population Healthy Nuclei (%)” value [4] was 59.09% and 71.92%. For the same compound, the “Population Hoechst High Intensity Objects (%)” value [4] was 0.75% and 0%, the “Population Membrane Permeable-Phenotype (%)” value [4] was 12.18% and 13.36% and the “Population Mitochondria Different-Phenotype (%)” value [4] was 45.51% and 32.53%. For the same compound, the “Population Mitotic Cells (%)” value [4] was 54.26% and 45.35%, the “Population Normal (%)” value [4] was 99.25% and 100% and the “Population Pyknosed Nuclei (%)” value [4] was 35.61% and 21.18%. For the same compound, the “Population Tubulin-Different-Phenotype (%)” value [4] was 66.67% and 90.75%, the “Total Cell Count” value [4] was 266 and 406 and the “Population Apoptotic (%)” value [5] was 21.43% and 45%. For the same compound, the “Population Fragmented Nuclei (%)” value [5] was 19.15% and 12.93%, the “Population Healthy Nuclei (%)” value [5] was 74.89% and 78.45% and the “Population Hoechst High Intensity Objects (%)” value [5] was 0%. For the same compound, the “Population Membrane Permeable-Phenotype (%)” value [5] was 0.57% and 1.65%, the “Population Mitotic Cells (%)” value [5] was 78.57% and 55% and the “Population Normal (%)” value [5] was 100%. The “Population Pyknosed Nuclei (%)” value [5] was 5.96% and 8.62%, the “Population Tubulin-Different-Phenotype (%)” value [5] was 23.86% and 42.31% and the “Total Cell Count” value [5] was 235 and 232. For the same compound, the “Population Apoptotic (%)” value [6] was 60.29% and 65.38%, the “Population Fragmented Nuclei (%)” value [6] was 8.47% and 8.93% and the “Population Healthy Nuclei (%)” value [6] was 64.11% and 83.57%. For the same compound, the “Population Hoechst High Intensity Objects (%)” value [6] was 0%, the “Population Membrane Permeable-Phenotype (%)” value [6] was 9.43% and 8.97% and the “Population Mitochondria Different-Phenotype (%)” value [6] was 44.65% and 33.45%. For the same compound, the “Population Mitotic Cells (%)” value [6] was 39.71% and 34.62%, the “Population Normal (%)” value [6] was 100% and the “Population Tubulin-Different-Phenotype (%)” value [6] was 58.49% and 91.72%. The “Total Cell Count” value [6] was 248 and 347.
